Assay results taken from ChEMBL document CHEMBL4689842, “EUbOPEN Chemogenomics Library wave 1” (2021).

What was measured:
Assay type in all cases: toxicity, cell-based
U2OS [1] = assay: Multiplex assay against U2OS; conditions: human
Outline: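 Live cells were stained at seeding with Hoechst33342, BioTracker Green Microtubule Cytoskeleton Dye, MitoTracker Red and Annexin V Alexa Fluor 680. Following compound addition, they were imaged on a CQ1 microscope at 37°C and 5% CO2 and gated by CellPathfinder machine learning into Hoechst high-intensity objects or normal cells, with normal cells split into healthy, pyknosed or fragmented nuclei and pyknosed cells into mitotic or apoptotic. Tubulin, mitochondrial-mass and membrane-permeability phenotypes are per cents of healthy-nucleus cells.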

HEK-293T = assay: Incucyte cell viability with HEK293T; conditions: human, 10 µM, compound concentration 10 uM; also: filed as whole numbers so only -1 and 0 and 1 occur
U2OS [2] = assay: Incucyte cell viability with U2OS; conditions: human, 10 µM, compound concentration 10 uM; also: filed as whole numbers so only -1 and 0 and 1 occur
[3] = 12 h, 1 µM, compound concentration 1 uM, replicate 1
[4] = 12 h, 1 µM, compound concentration 1 uM, replicate 2
[5] = 12 h, 10 µM, compound concentration 10 uM, replicate 1
[6] = 12 h, 10 µM, compound concentration 10 uM, replicate 2
[7] = 24 h, 1 µM, compound concentration 1 uM, replicate 1
[8] = 24 h, 1 µM, compound concentration 1 uM, replicate 2
[9] = 24 h, 10 µM, compound concentration 10 uM, replicate 1
[10] = 24 h, 10 µM, compound concentration 10 uM, replicate 2
[11] = 6 h, replicate number 1, timepoint 6 hours
[12] = 12 h, replicate number 1, timepoint 12 hours
[13] = 18 h, replicate number 1, timepoint 18 hours
[14] = 24 h, replicate number 1, timepoint 24 hours

In the case of `Cc1cn(-c2cc(NC(=O)c3ccc4c(c3)CN(c3cncnc3)C[C@@H]4C)cc(C(F)(F)F)c2)cn1`, the “Population Apoptotic (%)” value (U2OS [1]; [3]) is reported as 56%, the “Population Healthy Nuclei (%)” value (U2OS [1]; [3]) is reported as 81% and the “Population Hoechst High Intensity Objects (%)” value (U2OS [1]; [3]) is reported as 7%. The “Population Membrane Permeable-Phenotype (%)” value (U2OS [1]; [3]) was 6%, the “Population Mitochondria Different-Phenotype (%)” value (U2OS [1]; [3]) was 23% and the “Population Mitotic Cells (%)” value (U2OS [1]; [3]) was 43%. The “Population Normal (%)” value (U2OS [1]; [3]) was 92%, the “Population Pyknosed Nuclei (%)” value (U2OS [1]; [3]) was 11% and the “Population Tubulin-Different-Phenotype (%)” value (U2OS [1]; [3]) was 33%. For the same compound, the “Total Cell Count” value (U2OS [1]; [3]) was 149, the “Population Apoptotic (%)” value (U2OS [1]; [4]) was 0% and the “Population Fragmented Nuclei (%)” value (U2OS [1]; [4]) was 7%. The “Population Healthy Nuclei (%)” value (U2OS [1]; [4]) was 86%, the “Population Hoechst High Intensity Objects (%)” value (U2OS [1]; [4]) was 16% and the “Population Membrane Permeable-Phenotype (%)” value (U2OS [1]; [4]) was 11%. The “Population Mitochondria Different-Phenotype (%)” value (U2OS [1]; [4]) was 30%, the “Population Mitotic Cells (%)” value (U2OS [1]; [4]) was 100% and the “Population Normal (%)” value (U2OS [1]; [4]) was 83%. For the same compound, the “Population Pyknosed Nuclei (%)” value (U2OS [1]; [4]) was 6%, the “Population Tubulin-Different-Phenotype (%)” value (U2OS [1]; [4]) was 19% and the “Total Cell Count” value (U2OS [1]; [4]) was 116. For the same compound, the “Population Apoptotic (%)” value (U2OS [1]; [5]) was 33%, the “Population Fragmented Nuclei (%)” value (U2OS [1]; [5]) was 7% and the “Population Healthy Nuclei (%)” value (U2OS [1]; [5]) was 84%. The “Population Hoechst High Intensity Objects (%)” value (U2OS [1]; [5]) was 3%, the “Population Membrane Permeable-Phenotype (%)” value (U2OS [1]; [5]) was 40% and the “Population Mitochondria Different-Phenotype (%)” value (U2OS [1]; [5]) was 17%. The “Population Mitotic Cells (%)” value (U2OS [1]; [5]) was 66%, the “Population Normal (%)” value (U2OS [1]; [5]) was 96% and the “Population Pyknosed Nuclei (%)” value (U2OS [1]; [5]) was 7%. The “Population Tubulin-Different-Phenotype (%)” value (U2OS [1]; [5]) was 16%, the “Total Cell Count” value (U2OS [1]; [5]) was 198 and the “Population Apoptotic (%)” value (U2OS [1]; [6]) was 66%. For the same compound, the “Population Fragmented Nuclei (%)” value (U2OS [1]; [6]) was 10%, the “Population Healthy Nuclei (%)” value (U2OS [1]; [6]) was 87% and the “Population Hoechst High Intensity Objects (%)” value (U2OS [1]; [6]) was 15%. The “Population Membrane Permeable-Phenotype (%)” value (U2OS [1]; [6]) was 24%, the “Population Mitochondria Different-Phenotype (%)” value (U2OS [1]; [6]) was 26% and the “Population Mitotic Cells (%)” value (U2OS [1]; [6]) was 33%. The “Population Normal (%)” value (U2OS [1]; [6]) was 84%, the “Population Pyknosed Nuclei (%)” value (U2OS [1]; [6]) was 3% and the “Population Tubulin-Different-Phenotype (%)” value (U2OS [1]; [6]) was 17%. For the same compound, the “Total Cell Count” value (U2OS [1]; [6]) was 118, the “Population Apoptotic (%)” value (U2OS [1]; [7]) was 45% and the “Population Fragmented Nuclei (%)” value (U2OS [1]; [7]) was 6%. The “Population Healthy Nuclei (%)” value (U2OS [1]; [7]) was 83%, the “Population Hoechst High Intensity Objects (%)” value (U2OS [1]; [7]) was 3% and the “Population Membrane Permeable-Phenotype (%)” value (U2OS [1]; [7]) was 6%. For the same compound, the “Population Mitotic Cells (%)” value (U2OS [1]; [7]) was 55%, the “Population Normal (%)” value (U2OS [1]; [7]) was 96% and the “Population Pyknosed Nuclei (%)” value (U2OS [1]; [7]) was 9%. For the same compound, the “Population Tubulin-Different-Phenotype (%)” value (U2OS [1]; [7]) was 42%, the “Total Cell Count” value (U2OS [1]; [7]) was 210 and the “Population Apoptotic (%)” value (U2OS [1]; [8]) was 42%. The “Population Fragmented Nuclei (%)” value (U2OS [1]; [8]) was 9%, the “Population Healthy Nuclei (%)” value (U2OS [1]; [8]) was 85% and the “Population Hoechst High Intensity Objects (%)” value (U2OS [1]; [8]) was 6%. The “Population Membrane Permeable-Phenotype (%)” value (U2OS [1]; [8]) was 12%, the “Population Mitochondria Different-Phenotype (%)” value (U2OS [1]; [8]) was 26% and the “Population Mitotic Cells (%)” value (U2OS [1]; [8]) was 57%. For the same compound, the “Population Normal (%)” value (U2OS [1]; [8]) was 93%, the “Population Pyknosed Nuclei (%)” value (U2OS [1]; [8]) was 5% and the “Population Tubulin-Different-Phenotype (%)” value (U2OS [1]; [8]) was 34%. For the same compound, the “Total Cell Count” value (U2OS [1]; [8]) was 143, the “Population Apoptotic (%)” value (U2OS [1]; [9]) was 42% and the “Population Fragmented Nuclei (%)” value (U2OS [1]; [9]) was 6%. The “Population Healthy Nuclei (%)” value (U2OS [1]; [9]) was 85%, the “Population Hoechst High Intensity Objects (%)” value (U2OS [1]; [9]) was 4% and the “Population Membrane Permeable-Phenotype (%)” value (U2OS [1]; [9]) was 28%. For the same compound, the “Population Mitochondria Different-Phenotype (%)” value (U2OS [1]; [9]) was 14%, the “Population Mitotic Cells (%)” value (U2OS [1]; [9]) was 57% and the “Population Normal (%)” value (U2OS [1]; [9]) was 95%. The “Population Pyknosed Nuclei (%)” value (U2OS [1]; [9]) was 7%, the “Population Tubulin-Different-Phenotype (%)” value (U2OS [1]; [9]) was 12% and the “Total Cell Count” value (U2OS [1]; [9]) was 254. The “Population Apoptotic (%)” value (U2OS [1]; [10]) was 22%, the “Population Fragmented Nuclei (%)” value (U2OS [1]; [10]) was 8% and the “Population Healthy Nuclei (%)” value (U2OS [1]; [10]) was 84%. For the same compound, the “Population Hoechst High Intensity Objects (%)” value (U2OS [1]; [10]) was 6%, the “Population Membrane Permeable-Phenotype (%)” value (U2OS [1]; [10]) was 20% and the “Population Mitochondria Different-Phenotype (%)” value (U2OS [1]; [10]) was 22%. The “Population Mitotic Cells (%)” value (U2OS [1]; [10]) was 77%, the “Population Normal (%)” value (U2OS [1]; [10]) was 93% and the “Population Tubulin-Different-Phenotype (%)” value (U2OS [1]; [10]) was 10%. For the same compound, the “Total Cell Count” value (U2OS [1]; [10]) was 128, the “Growth Rate” value (HEK-293T; [11]) was 0 and the “Growth Rate” value (HEK-293T; [12]) was 0. For the same compound, the “Growth Rate” value (HEK-293T; [13]) was 0, the “Growth Rate” value (HEK-293T; [14]) was 0 and the “Growth Rate” value (U2OS [2]; 0 h, replicate number 1, timepoint 0 hours) was 0. For the same compound, the “Growth Rate” value (U2OS [2]; [11]) was 0, the “Growth Rate” value (U2OS [2]; [12]) was 0 and the “Growth Rate” value (U2OS [2]; 12 h, replicate number 2, timepoint 12 hours) was 1. For the same compound, the “Growth Rate” value (U2OS [2]; [13]) was 0 and the “Growth Rate” value (U2OS [2]; [14]) was 0.
